Reference: ChEMBL document CHEMBL5136969, “A niclosamide-tobramycin hybrid adjuvant potentiates cefiderocol against P. aeruginosa” (2021)
The source made the active and inactive calls.

What was measured:
[1] = tested on: Acinetobacter baumannii; experiment: Antibacterial activity against Acinetobacter baumannii ATCC 17978 assessed as potentiation of cefiderocol antibacterial activity by measuring FIC after 18 hrs by microbroth dilution method; assay type: functional
Procedure, shortened: (§1)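 Checkerboard in Mueller-Hinton broth: cefiderocol 2-fold diluted on one axis, adjuvant 2-fold on the other. Overnight cultures were adjusted to 0.5 McFarland in saline, diluted 1:50 in MHB, and inoculated at about 5 × 10^5 CFU/mL. Incubation was 18 h at 37 °C. Turbidity was read visually and confirmed at 590 nm. FIC index = FIC of antibiotic + FIC of adjuvant; ≤0.5 synergy, >4 antagonism.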

[2] = tested on: Pseudomonas aeruginosa; experiment: Potentiation of linezolid-induced antibiotic activity against Pseudomonas aeruginosa PAO1 assessed as MIC fold reduction at 8 ug/ml after 18 hrs by microbroth dilution method; assay type: functional; conditions: dose 8 µg/ml
Procedure, shortened: (§2)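 Adjuvant held at a fixed 8 μg/mL while the antibiotic was 2-fold serially diluted in Mueller-Hinton broth (MHB), per CLSI microbroth dilution. Overnight cultures were adjusted in saline to 0.5 McFarland, then diluted 1:50 in MHB to about 5 × 10^5 CFU/mL final, and incubated 18 h at 37 °C. MIC was the lowest concentration with no visible turbidity, confirmed at 590 nm. Fold potentiation = MIC alone / MIC with adjuvant.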

[3] = tested on: Acinetobacter baumannii; experiment: Potentiation of chloamphenicol-induced antibiotic activity against Acinetobacter baumannii ATCC 17978 assessed as MIC fold reduction at 8 ug/ml after 18 hrs by microbroth dilution method; assay type: functional; conditions: dose 8 µg/ml; procedure, shortened: as §2
[4] = tested on: Pseudomonas aeruginosa; experiment: Antibacterial activity against MDR clinical isolate Pseudomonas aeruginosa PA86052 assessed as potentiation of cefiderocol antibacterial activity by measuring FIC index after 18 hrs by microbroth dilution method; assay type: functional
Procedure, shortened: (§3)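 Checkerboard in MHB (iron-replete, not iron-depleted CAMHB). Cefiderocol was 2-fold serially diluted along one axis and the adjuvant along the other. Inoculum was 0.5 McFarland diluted 1:50, about 5 × 10^5 CFU/mL final. Incubation was 18 h at 37 °C, with turbidity read visually and confirmed at 590 nm. FIC was the MIC in combination over the MIC alone for each agent, and the FIC index was their sum. Cut-offs were ≤0.5 synergy, >0.5–4 additive, >4 antagonism.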

[5] = tested on: Pseudomonas aeruginosa; experiment: Antibacterial activity against colistin-resistant clinical isolate Pseudomonas aeruginosa PA101243 assessed as reduction in bacterial growth after 18 hrs by microbroth dilution method; assay type: functional
Procedure, shortened: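 Broth microdilution per CLSI in Mueller-Hinton broth (MHB). Overnight cultures were adjusted to 0.5 McFarland in saline, diluted 1:50 in MHB, and added at about 5 × 10^5 CFU/mL final to equal volumes of 2-fold serial dilutions of agent. Incubation was 18 h at 37 °C. MIC was the lowest concentration with no visible turbidity, confirmed by absorbance at 590 nm.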

[6] = tested on: Pseudomonas aeruginosa; experiment: Antibacterial activity against MDR clinical isolate Pseudomonas aeruginosa PA264 assessed as reduction in bacterial growth after 18 hrs in presence of cefiderocol by microbroth dilution method; assay type: functional
Procedure, shortened: (§4)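 Checkerboard in MHB. Cefiderocol was 2-fold serially diluted along one axis and the adjuvant along the other. Inoculum was prepared from 0.5 McFarland saline suspensions diluted 1:50 in MHB, giving about 5 × 10^5 CFU/mL final. Plates ran 18 h at 37 °C, with turbidity confirmed at 590 nm. FIC = combination MIC ÷ MIC alone for each agent, and FIC index = sum of both. Interpretation: ≤0.5 synergy, >0.5–4 additive, >4 antagonism.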

[7] = tested on: Escherichia coli; experiment: Antibacterial activity against Escherichia coli ATCC 25922 assessed as potentiation of cefiderocol antibacterial activity by measuring FIC after 18 hrs by microbroth dilution method; assay type: functional; procedure, shortened: as §1
[8] = tested on: Pseudomonas aeruginosa; experiment: Potentiation of ceftazidime-induced antibiotic activity against MDR clinical isolate Pseudomonas aeruginosa PA260 assessed as MIC fold reduction at 8 ug/ml after 18 hrs by microbroth dilution method; assay type: functional, organism-based; conditions: dose 8.0 µg/ml; procedure, shortened: as §2
[9] = tested on: Acinetobacter baumannii; experiment: Antibacterial activity against Acinetobacter baumannii AB92247 assessed as reduction in bacterial growth after 18 hrs by microbroth dilution method; assay type: functional
Procedure, shortened: (§5)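 CLSI microbroth dilution in MHB. Overnight cultures were adjusted to 0.5 McFarland in saline, diluted 1:50, and inoculated at about 5 × 10^5 CFU/mL. Agents were 2-fold serially diluted and incubated 18 h at 37 °C. MIC is the lowest concentration without visible turbidity, confirmed by absorbance at 590 nm. Medium with and without cells served as controls.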

[10] = tested on: Acinetobacter baumannii; experiment: Potentiation of colistin-induced antibiotic activity against Acinetobacter baumannii ATCC 17978 assessed as MIC fold reduction at 8 ug/ml after 18 hrs by microbroth dilution method; assay type: functional; conditions: dose 8 µg/ml; procedure, shortened: as §2
[11] = tested on: Acinetobacter baumannii; experiment: Potentiation of moxifloxacin-induced antibiotic activity against Acinetobacter baumannii ATCC 17978 assessed as MIC fold reduction at 8 ug/ml after 18 hrs by microbroth dilution method; assay type: functional; conditions: dose 8 µg/ml; procedure, shortened: as §2
[12] = tested on: Escherichia coli; experiment: Potentiation of cotrimoxazole-induced antibiotic activity against Escherichia coli ATCC 25922 assessed as MIC fold reduction at 8 ug/ml after 18 hrs by microbroth dilution method; assay type: functional; conditions: dose 8 µg/ml; procedure, shortened: as §2
[13] = tested on: Pseudomonas aeruginosa; experiment: Antibacterial activity against colistin-resistant clinical isolate Pseudomonas aeruginosa PA114228 assessed as reduction in bacterial growth after 18 hrs in presence of cefiderocol by microbroth dilution method; assay type: functional; procedure, shortened: as §3
[14] = tested on: Klebsiella pneumoniae; experiment: Antibacterial activity against Klebsiella pneumoniae KP113250 assessed as potentiation of cefiderocol antibacterial activity by measuring FIC after 18 hrs by microbroth dilution method; assay type: functional; procedure, shortened: as §1
[15] = tested on: Klebsiella pneumoniae; experiment: Antibacterial activity against Klebsiella pneumoniae KP113254 assessed as reduction in bacterial growth after 18 hrs by microbroth dilution method; assay type: functional
Procedure, shortened: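 CLSI broth microdilution. Overnight cultures were adjusted in saline to 0.5 McFarland, diluted 1:50 in Mueller-Hinton broth (MHB), and inoculated at about 5 × 10^5 CFU/mL. Agents were 2-fold serially diluted in MHB, mixed 1:1 with inoculum, and held at 37 °C for 18 h. MIC was the lowest concentration with no visible turbidity, confirmed at 590 nm.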

[16] = tested on: Pseudomonas aeruginosa; experiment: Potentiation of cefotaxime-induced antibiotic activity against MDR clinical isolate Pseudomonas aeruginosa PA260 assessed as MIC fold reduction at 8 ug/ml after 18 hrs by microbroth dilution method; assay type: functional, organism-based; conditions: dose 8.0 µg/ml
Procedure, shortened: (§6)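 Initial screen in MHB using a fixed 8 μg mL−1 of adjuvant combined with each antibiotic under 2-fold dilution. Broth microdilution used about 5 × 10^5 CFU/mL at 37 °C for 18 h, with visible turbidity read and confirmed at 590 nm. Fold-potentiation = antibiotic MIC alone ÷ antibiotic MIC with adjuvant.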

[17] = tested on: Escherichia coli; experiment: Potentiation of aztreonam-induced antibiotic activity against Escherichia coli ATCC 25922 assessed as MIC fold reduction at 8 ug/ml after 18 hrs by microbroth dilution method; assay type: functional; conditions: dose 8 µg/ml; procedure, shortened: as §6
[18] = tested on: Pseudomonas aeruginosa; experiment: Antibacterial activity against colistin-resistant clinical isolate Pseudomonas aeruginosa PA91433 assessed as reduction in bacterial growth after 18 hrs in presence of cefiderocol by microbroth dilution method; assay type: functional; procedure, shortened: as §3
[19] = tested on: Pseudomonas aeruginosa; experiment: Antibacterial activity against MDR clinical isolate Pseudomonas aeruginosa PA100036 assessed as reduction in bacterial growth after 18 hrs in presence of cefiderocol by microbroth dilution method; assay type: functional; procedure, shortened: as §4
[20] = tested on: Escherichia coli; experiment: Antibacterial activity against Escherichia coli 94393 assessed as potentiation of cefiderocol antibacterial activity by measuring FIC after 18 hrs by microbroth dilution method; assay type: functional; procedure, shortened: as §1
[21] = tested on: Acinetobacter baumannii; experiment: Antibacterial activity against Acinetobacter baumannii ATCC 17978 assessed as reduction in bacterial growth after 18 hrs by microbroth dilution method; assay type: functional; procedure, shortened: as §5

What does the source list for `NC[C@H]1O[C@H](O[C@H]2[C@H](OCCCCc3cn(-c4ccc(NC(=O)c5cc(Cl)ccc5O)cc4)nn3)[C@@H](O[C@H]3O[C@H](CO)[C@@H](O)[C@H](N)[C@H]3O)[C@H](N)C[C@@H]2N)[C@H](N)C[C@@H]1O`?
FIC [1]: 0.25; fold change (FC) [2]: 4; fold change (FC) [3]: 4; FIC [4]: 1; MIC [5]: > 128 µg/mL; MIC [6]: 0.125 µg/mL; FIC [7]: 0.5; Activity [8]: Active; MIC [9]: > 128 µg/mL; fold change (FC) [10]: 4; fold change (FC) [11]: 4; fold change (FC) [12]: 4; MIC [13]: 16 µg/mL; FIC [14]: 0.25; MIC [15]: > 128 µg/mL; Activity [16]: Active; fold change (FC) [17]: 4; MIC [18]: 1 µg/mL; MIC [19]: 0.25 µg/mL; FIC [20]: 0.25; MIC [21]: > 128 µg/mL
